Calls of active or inactive are those of the source. The rule behind the calls is not given here.
Assays:
[1] = biological target: T1, Gamma-aminobutyric acid receptor subunit alpha-6/beta-3 (Rattus norvegicus) (UniProt P30191+P63079); test: (§1) Displacement of [3H]EBOB from rat GABA-A receptor alpha6beta3 expressed in HEK293 cell membranes after 90 mins in presence of GABA by liquid scintillation counting analysis
[2] = biological target: T2, Gamma-aminobutyric acid receptor subunit alpha-6/beta-3 (Rattus norvegicus, UniProt P30191+P63079); test: as §1
T2 sequence (P30191 whole entry): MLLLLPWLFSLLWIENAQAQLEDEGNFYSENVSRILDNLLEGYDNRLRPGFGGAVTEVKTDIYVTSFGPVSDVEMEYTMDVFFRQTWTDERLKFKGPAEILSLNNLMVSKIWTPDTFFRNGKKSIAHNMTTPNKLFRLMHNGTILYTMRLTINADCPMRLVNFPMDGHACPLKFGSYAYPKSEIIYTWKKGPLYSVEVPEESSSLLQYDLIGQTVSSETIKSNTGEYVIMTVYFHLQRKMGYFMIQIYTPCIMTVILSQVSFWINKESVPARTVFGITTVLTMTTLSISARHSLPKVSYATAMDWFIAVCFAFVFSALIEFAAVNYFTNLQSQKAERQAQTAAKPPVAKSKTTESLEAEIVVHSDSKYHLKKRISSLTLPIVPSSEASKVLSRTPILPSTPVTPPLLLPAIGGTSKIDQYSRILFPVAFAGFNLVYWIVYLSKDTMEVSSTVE
T2 sequence (P63079 whole entry): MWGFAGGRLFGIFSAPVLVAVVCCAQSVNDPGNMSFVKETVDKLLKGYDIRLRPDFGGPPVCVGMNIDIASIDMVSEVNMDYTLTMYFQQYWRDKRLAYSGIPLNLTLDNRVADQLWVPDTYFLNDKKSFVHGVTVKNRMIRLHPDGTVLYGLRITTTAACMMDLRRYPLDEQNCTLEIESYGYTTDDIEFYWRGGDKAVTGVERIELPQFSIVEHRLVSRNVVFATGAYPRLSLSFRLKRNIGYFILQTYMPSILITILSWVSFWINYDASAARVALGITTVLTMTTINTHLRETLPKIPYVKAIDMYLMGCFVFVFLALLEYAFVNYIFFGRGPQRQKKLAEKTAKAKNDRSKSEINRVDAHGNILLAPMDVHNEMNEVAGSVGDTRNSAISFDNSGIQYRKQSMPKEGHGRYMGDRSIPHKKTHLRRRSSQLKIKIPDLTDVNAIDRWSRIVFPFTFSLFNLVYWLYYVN

[3] = biological target: Gamma-aminobutyric acid receptor subunit alpha-6/beta-2 (Rattus norvegicus) (UniProt P30191+P63138); test: Displacement of [3H]EBOB from rat GABA-A receptor alpha6beta2 expressed in HEK293 cell membranes up to 10 uM after 90 mins by liquid scintillation counting analysis relative to control
Procedure, shortened: (§2)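 Crude membranes from HEK 293 cells transiently Ca-phosphate-transfected with rat subunit cDNAs, harvested at 48 h. Membranes (150-200 µg protein) incubated with 3 nM [3H]EBOB in 50 mM Tris/citrate pH 7.3 plus 0.2 M NaCl. Compound up to 10 µM, final DMSO 0.1%, no GABA, 90 min at 21 °C. Bound radioligand collected by GF/C filtration and counted by scintillation.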

[4] = biological target: T3, Gamma-aminobutyric acid receptor subunit alpha-6/beta-3/delta (Rattus norvegicus, UniProt P18506+P30191+P63079); test: (§3) Displacement of [3H]EBOB from rat GABA-A receptor alpha6beta3delta expressed in HEK293 cell membranes after 90 mins in presence of GABA by liquid scintillation counting analysis
T3 sequence (P18506 whole entry): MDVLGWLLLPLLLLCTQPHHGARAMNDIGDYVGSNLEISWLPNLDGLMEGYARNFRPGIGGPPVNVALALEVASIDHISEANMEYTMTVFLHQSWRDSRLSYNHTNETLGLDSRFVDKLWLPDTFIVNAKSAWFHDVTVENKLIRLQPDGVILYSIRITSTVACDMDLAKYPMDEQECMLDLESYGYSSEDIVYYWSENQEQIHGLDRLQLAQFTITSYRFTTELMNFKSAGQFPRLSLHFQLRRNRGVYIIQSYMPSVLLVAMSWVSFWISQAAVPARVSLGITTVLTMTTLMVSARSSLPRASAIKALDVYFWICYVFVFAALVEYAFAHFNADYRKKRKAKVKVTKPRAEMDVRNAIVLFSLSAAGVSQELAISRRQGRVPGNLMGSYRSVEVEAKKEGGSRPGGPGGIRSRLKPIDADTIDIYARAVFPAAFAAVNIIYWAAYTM
T3 sequence (P30191 whole entry): as the sequence (P30191 whole entry) above
T3 sequence (P63079 whole entry): as the sequence (P63079 whole entry) above

[5] = biological target: T4, Gamma-aminobutyric acid receptor subunit alpha-6/beta-3/delta (Rattus norvegicus) (UniProt P18506+P30191+P63079); test: as §3
[6] = biological target: T1, Gamma-aminobutyric acid receptor subunit alpha-6/beta-3 (Rattus norvegicus); test: Displacement of [3H]EBOB from rat GABA-A receptor alpha6beta3 expressed in HEK293 cell membranes at 10 uM after 90 mins by liquid scintillation counting analysis relative to control; procedure, shortened: as §2
[7] = biological target: T3, Gamma-aminobutyric acid receptor subunit alpha-6/beta-3/delta; test: Displacement of [3H]EBOB from rat GABA-A receptor alpha6beta3delta expressed in HEK293 cell membranes after 90 mins by liquid scintillation counting analysis; procedure, shortened: as §2
[8] = biological target: T5, Gamma-aminobutyric acid receptor subunit alpha-6/beta-3/gamma-2 (Rattus norvegicus) (UniProt P18508+P30191+P63079); test: Displacement of [3H]EBOB from rat GABA-A receptor alpha6beta3gamma2 expressed in HEK293 cell membranes at 10 uM after 90 mins by liquid scintillation counting analysis relative to control; procedure, shortened: as §2
[9] = biological target: GABA A receptor alpha-6/beta-2/gamma-2 (Rattus norvegicus) (UniProt P18508+P30191+P63138); test: Displacement of [3H]EBOB from rat GABA-A receptor alpha6beta2gamma2 expressed in HEK293 cell membranes at 10 uM after 90 mins by liquid scintillation counting analysis relative to control; procedure, shortened: as §2
[10] = biological target: Gamma-aminobutyric acid receptor subunit alpha-1/beta-3 (Rattus norvegicus) (UniProt P62813+P63079); test: Displacement of [3H]EBOB from rat GABA-A receptor alpha1beta3 expressed in HEK293 cell membranes at 10 uM after 90 mins by liquid scintillation counting analysis relative to control; procedure, shortened: as §2
[11] = biological target: Gamma-aminobutyric acid receptor subunit alpha-6/beta-2/delta (Rattus norvegicus) (UniProt P18506+P30191+P63138); test: Displacement of [3H]EBOB from rat GABA-A receptor alpha6beta2delta expressed in HEK293 cell membranes up to 10 uM after 90 mins by liquid scintillation counting analysis relative to control; procedure, shortened: as §2
[12] = biological target: T4, Gamma-aminobutyric acid receptor subunit alpha-6/beta-3/delta (Rattus norvegicus); test: Displacement of [3H]EBOB from rat GABA-A receptor alpha6beta3delta expressed in HEK293 cell membranes up to 10 uM after 90 mins by liquid scintillation counting analysis relative to control; procedure, shortened: as §2
[13] = biological target: Gamma-aminobutyric acid receptor subunit alpha-4/beta-3 (Rattus norvegicus) (UniProt P28471+P63079); test: Displacement of [3H]EBOB from rat GABA-A receptor alpha4beta3 expressed in HEK293 cell membranes up to 10 uM after 90 mins by liquid scintillation counting analysis relative to control; procedure, shortened: as §2
Rattus norvegicus = species on record: Rattus norvegicus; test: Selectivity ratio of IC50 for rat GABA-A receptor alpha6beta3delta expressed in HEK293 cells to IC50 for rat GABA-A receptor alpha6beta2delta expressed in HEK293 cells; type: cell-based
[14] = biological target: Gamma-aminobutyric acid receptor subunit alpha-1/beta-3/delta (Rattus norvegicus) (UniProt P18506+P62813+P63079); test: Displacement of [3H]EBOB from rat GABA-A receptor alpha1beta3delta expressed in HEK293 cell membranes at 10 uM after 90 mins by liquid scintillation counting analysis relative to control; procedure, shortened: as §2
[15] = biological target: Gamma-aminobutyric acid receptor subunit alpha-1/beta-3/gamma-2 (Rattus norvegicus) (UniProt P18508+P62813+P63079); test: Displacement of [3H]EBOB from rat GABA-A receptor alpha1beta3gamma2 expressed in HEK293 cell membranes at 10 uM after 90 mins by liquid scintillation counting analysis relative to control; procedure, shortened: as §2
[16] = biological target: Gamma-aminobutyric acid receptor subunit alpha-6/beta-2/delta (Rattus norvegicus, UniProt P18506+P30191+P63138); test: Displacement of [3H]EBOB from rat GABA-A receptor alpha6beta2delta expressed in HEK293 cell membranes after 90 mins by liquid scintillation counting analysis; procedure, shortened: as §2
Chain of Gamma-aminobutyric acid receptor subunit alpha-6/beta-2/delta (P18506 whole entry): as the sequence (P18506 whole entry) above
Chain of Gamma-aminobutyric acid receptor subunit alpha-6/beta-2/delta (P30191 whole entry): as the sequence (P30191 whole entry) above
Chain of Gamma-aminobutyric acid receptor subunit alpha-6/beta-2/delta (P63138 whole entry): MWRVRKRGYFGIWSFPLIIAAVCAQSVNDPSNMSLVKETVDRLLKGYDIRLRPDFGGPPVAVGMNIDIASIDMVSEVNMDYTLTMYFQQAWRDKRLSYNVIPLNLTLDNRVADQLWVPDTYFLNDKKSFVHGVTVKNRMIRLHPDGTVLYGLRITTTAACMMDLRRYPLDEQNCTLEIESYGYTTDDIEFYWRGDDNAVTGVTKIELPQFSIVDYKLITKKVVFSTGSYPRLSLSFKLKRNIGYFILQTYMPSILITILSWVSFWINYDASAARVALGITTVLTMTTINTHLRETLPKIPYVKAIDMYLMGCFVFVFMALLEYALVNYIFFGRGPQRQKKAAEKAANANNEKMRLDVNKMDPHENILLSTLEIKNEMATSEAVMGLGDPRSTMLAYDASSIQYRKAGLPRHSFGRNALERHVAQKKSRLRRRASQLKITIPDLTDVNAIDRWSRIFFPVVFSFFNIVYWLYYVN

[17] = biological target: Gamma-aminobutyric acid receptor subunit alpha-6/beta-2 (Rattus norvegicus, UniProt P30191+P63138); test: Displacement of [3H]EBOB from rat GABA-A receptor alpha6beta2 expressed in HEK293 cell membranes after 90 mins by liquid scintillation counting analysis; procedure, shortened: as §2
Chain of Gamma-aminobutyric acid receptor subunit alpha-6/beta-2 (P30191 whole entry): as the sequence (P30191 whole entry) above
Chain of Gamma-aminobutyric acid receptor subunit alpha-6/beta-2 (P63138 whole entry): as the sequence (P63138 whole entry) above

[18] = biological target: T6, Gamma-aminobutyric acid receptor subunit alpha-6/beta-3/gamma-2 (Rattus norvegicus, UniProt P18508+P30191+P63079); test: (§4) Displacement of [3H]EBOB from rat GABA-A receptor alpha6beta3gamma2 expressed in HEK293 cell membranes after 90 mins in presence of GABA by liquid scintillation counting analysis
T6 sequence (P18508 whole entry): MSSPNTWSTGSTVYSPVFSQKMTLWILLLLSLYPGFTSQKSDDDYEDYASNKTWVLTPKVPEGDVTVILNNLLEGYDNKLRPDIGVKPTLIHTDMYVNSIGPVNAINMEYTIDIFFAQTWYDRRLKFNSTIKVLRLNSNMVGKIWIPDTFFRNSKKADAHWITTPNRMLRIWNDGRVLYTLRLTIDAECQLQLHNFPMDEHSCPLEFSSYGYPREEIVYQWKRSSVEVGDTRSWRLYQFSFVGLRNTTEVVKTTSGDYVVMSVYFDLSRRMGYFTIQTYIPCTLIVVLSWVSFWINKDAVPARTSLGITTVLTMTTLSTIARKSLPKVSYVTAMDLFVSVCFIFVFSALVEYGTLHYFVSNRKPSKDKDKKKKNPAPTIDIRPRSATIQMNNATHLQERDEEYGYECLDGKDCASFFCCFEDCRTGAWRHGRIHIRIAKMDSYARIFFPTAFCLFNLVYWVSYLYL
T6 sequence (P30191 whole entry): as the sequence (P30191 whole entry) above
T6 sequence (P63079 whole entry): as the sequence (P63079 whole entry) above

[19] = biological target: T5, Gamma-aminobutyric acid receptor subunit alpha-6/beta-3/gamma-2 (Rattus norvegicus); test: as §4
[20] = biological target: Gamma-aminobutyric acid receptor subunit alpha-4/beta-3/gamma-2 (Rattus norvegicus) (UniProt P18508+P28471+P63079); test: Displacement of [3H]EBOB from rat GABA-A receptor alpha4beta3gamma2 expressed in HEK293 cell membranes up to 10 uM after 90 mins by liquid scintillation counting analysis relative to control; procedure, shortened: as §2
[21] = biological target: Gamma-aminobutyric acid receptor subunit alpha-4/beta-3/delta (Rattus norvegicus) (UniProt P18506+P28471+P63079); test: Displacement of [3H]EBOB from rat GABA-A receptor alpha4beta3delta expressed in HEK293 cell membranes up to 10 uM after 90 mins by liquid scintillation counting analysis relative to control; procedure, shortened: as §2
[22] = biological target: T2, Gamma-aminobutyric acid receptor subunit alpha-6/beta-3; test: Displacement of [3H]EBOB from rat GABA-A receptor alpha6beta3 expressed in HEK293 cell membranes after 90 mins by liquid scintillation counting analysis; procedure, shortened: as §2
[23] = biological target: T6, Gamma-aminobutyric acid receptor subunit alpha-6/beta-3/gamma-2; test: Displacement of [3H]EBOB from rat GABA-A receptor alpha6beta3gamma2 expressed in HEK293 cell membranes after 90 mins by liquid scintillation counting analysis; procedure, shortened: as §2
[24] = biological target: T1, Gamma-aminobutyric acid receptor subunit alpha-6/beta-3 (Rattus norvegicus); test: Displacement of [3H]EBOB from rat GABA-A receptor alpha6beta3 expressed in HEK293 cell membranes up to 10 uM after 90 mins by liquid scintillation counting analysis relative to control; procedure, shortened: as §2
[25] = biological target: T5, Gamma-aminobutyric acid receptor subunit alpha-6/beta-3/gamma-2 (Rattus norvegicus); test: Displacement of [3H]EBOB from rat GABA-A receptor alpha6beta3gamma2 expressed in HEK293 cell membranes up to 10 uM after 90 mins by liquid scintillation counting analysis relative to control; procedure, shortened: as §2
[26] = biological target: T4, Gamma-aminobutyric acid receptor subunit alpha-6/beta-3/delta (Rattus norvegicus); test: Displacement of [3H]EBOB from rat GABA-A receptor alpha6beta3delta expressed in HEK293 cell membranes at 10 uM after 90 mins by liquid scintillation counting analysis relative to control; procedure, shortened: as §2

In the case of `O=C(Nc1c(-c2cccs2)nc2c(Br)cc(Br)cn12)c1ccc(OCCCCF)cc1`, the Imax [1] is reported as 57%, the IC50 [2] is reported as 1290 nM and the Imax [3] is reported as 33%. It also gave an IC50 [4] of 490 nM, an Imax [5] of 55% and an Imax [6] of 11%. The IC50 [7] was 760 nM, the inhibition [8] was “inactive” and the inhibition [9] was “inactive”. The inhibition [10] was “inactive”, the Imax [11] was 55% and the Imax [12] was 53%. The inhibition [13] was “inactive”, the Ratio IC50 (Rattus norvegicus) was 3 and the inhibition [14] was “inactive”. The inhibition [15] was “inactive”, the IC50 [16] was 270 nM and the IC50 [17] was 740 nM. For the same molecule, the IC50 [18] was 1280 nM, the Imax [19] was 44% and the inhibition [20] was “inactive”. For the same molecule, the inhibition [21] was “inactive”.
`O=C(Nc1c(-c2cccs2)nc2c(Br)cc(Br)cn12)c1ccc(F)cc1` was tested, and the IC50 [7] was 1200 nM, the IC50 [22] was 3060 nM and the Imax [12] was 87%. For the same molecule, the IC50 [23] was 3390 nM, the Imax [24] was 91% and the Imax [25] was 103%.
With `O=C(Nc1c(-c2cccs2)nc2c(Br)cc(Br)cn12)c1ccc(OCCF)cc1` the inhibition [6] was “inactive”, the Imax [8] was 15% and the Imax [26] was 37%.
In the case of `O=C(Nc1c(-c2cccs2)nc2ccccn12)c1ccc(OCc2ccccc2)cc1`, the inhibition [6] is reported as “inactive”, the inhibition [8] is reported as “inactive” and the Imax [26] is reported as 54%.

Reference: ChEMBL document CHEMBL4190374, “Structure-Function Evaluation of Imidazopyridine Derivatives Selective for δ-Subunit-Containing γ-Aminobutyric Acid Type A (GABAA) Receptors” (J Med Chem, 2018)
